The text below walks through data of ChEMBL document CHEMBL2046427, “Nonhematotoxic naphthalene diimide modified by polyamine: synthesis and biological evaluation” (J Med Chem, 2012).

One assay has as its system K562. Kind of assay: Cytotoxicity against human K562 cells after 48 hrs by MTT assay. The class given is functional, cell-based. The following applies: K562, 48 h. A digest of the protocol:
(§1)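 MTT conversion assay at 37 °C, 5% CO₂. […] Inhibition relative to untreated cells as 100%; IC50 by linear regression, mean of three independent experiments.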
(Formazan colour is commonly taken as a measure of viable cells.)

Assay [1] has as its system HepG2. The assay is described as follows: Cytotoxicity against human HepG2 cells assessed as acruement in lysosomal mass/pH after 48 hrs by fluorescence-based high-content screening assay. The assay is classed as functional, cell-based. A digest of the protocol: (§2)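 HepG2 seeded 5 × 10³/well; after 12 h treated at 1, 5, 10, 15 and 30 μM for 48 h. Multiparameter cytotoxicity kit staining imaged by high-content screening: Hoechst 33342 for nuclear morphology, permeability dye (green nuclei) for membrane integrity, mitochondrial potential dye, and a weak-base dye for lysosomal mass/pH.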

Assay [2] has as its system HepG2. Kind of assay: Cytotoxicity against human HepG2 cells assessed as decrease in mitochondrial membrane potential after 48 hrs by fluorescence-based high-content screening assay. The assay is classed as functional, cell-based. In a few lines:
as §2

Assay [3] concerns HepG2. Kind of assay: Cytotoxicity against human HepG2 cells after 48 hrs by MTT assay. The following applies: HepG2, 48 h. The class given is functional, cell-based. In a few lines:
as §1

A further assay concerns MDA-MB-231. The assay is described as follows: Cytotoxicity against human MDA-MB-231 cells after 48 hrs by MTT assay. The assay is classed as functional, cell-based. The following applies: MDA-MB-231, 48 h. A digest of the protocol: as §1
Assay [4] has as its system HepG2. The assay is described as follows: Cytotoxicity against human HepG2 cells assessed as mitochondrial permeability augmentation after 48 hrs by fluorescence-based high-content screening assay. The class given is functional, cell-based. A digest of the protocol: as §2
Assay [5] deals with HepG2. The assay is described as follows: Cytotoxicity against human HepG2 cells assessed as cell nuclear shrinkage after 48 hrs by Hoechst 33342-based fluorescence-based high-content screening assay. The class given is functional. A digest of the protocol:
as §2

SMILES strings stand for the structures.

What is called IC50 is the concentration at which inhibition is half-maximal. A high value points to weaker potency in that assay. Consider `CN(C)CCN1C(=O)c2cccc3c(-c4ccccc4)ccc(c23)C1=O`, for which the 50% inhibitory concentration (IC50) is more than 50 µM in the assay on K562, 37 µM in the assay on HepG2 [3] and 39.2 µM with MDA-MB-231. Moreover, the Activity result in the assay with HepG2 [1], in the assay with HepG2 [2], in the assay with HepG2 [4] and with HepG2 [5] was “Dose-dependent effect” each time.

On to `NCCCNCCCNCCCN1C(=O)c2ccc3c4c(ccc(c24)C1=O)C(=O)N(CCCNCCCNCCCN)C3=O`, for which the IC50 in the assay on K562 stood at 21.2 µM; with HepG2 [3], 48.5 µM; with MDA-MB-231, 18 µM.

As to `NCCCNCCCCNCCCN1C(=O)c2ccc(-c3ccc4c(c3)C(=O)N(CCCNCCCCNCCCN)C4=O)cc2C1=O`, the IC50 in the assay on HepG2 [3] and in the assay on MDA-MB-231 was more than 50 µM each time.

As to `NCCCCNCCCCNCCCCN1C(=O)c2cccc3c(-c4ccccc4)ccc(c23)C1=O`, the IC50 was 14.2 µM in the assay on K562, 32.1 µM in the assay with HepG2 [3] and 19.1 µM with MDA-MB-231.

`NCCCCNCCCCNCCCCN1C(=O)c2ccc3c4c(ccc(c24)C1=O)C(=O)N(CCCCNCCCCNCCCCN)C3=O`: the figures for the IC50 in the assay with K562, in the assay on HepG2 [3] and with MDA-MB-231 were 28 µM, more than 50 µM and more than 50 µM, respectively.

`NCCCCNCCCCN1C(=O)c2ccc3c4c(ccc(c24)C1=O)C(=O)N(CCCCNCCCCN)C3=O`: the values for the IC50 in the assay on K562, with HepG2 [3] and in the assay on MDA-MB-231 were 41 µM, 43.8 µM and 27.6 µM, respectively.

On to `NCCCNCCCCN1C(=O)c2ccc3c4c(ccc(c24)C1=O)C(=O)N(CCCCNCCCN)C3=O`, for which the IC50 amounted to 21.2 µM in the assay with K562, 33.3 µM in the assay with HepG2 [3] and 20.2 µM in the assay on MDA-MB-231.
